The source of these data is ChEMBL document CHEMBL1122270, “N-(4-substituted-thiazolyl)oxamic acid derivatives, a new series of potent, orally active antiallergy agents” (1983).

Holding throughout (format): functional
For experiment [1], the system named is Rattus norvegicus. The experiment in a line: Antiallergic activity by rat passive cutaneous anaphylaxis (PCA) assay when administered iv.;value ranges between (0.06-0.4). The gist of the method: (§1)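 Male rats sensitized by id injection of diluted rat anti-ovalbumin reaginic serum (0.1 mL each side of shaved back). 24 h later, compound in saline was mixed with 5 mg ovalbumin in 0.5 mL 2% Evans Blue and given iv at 1 mL/kg. Blued-spot diameters were read 30 min later. Six rats per group; ED50 is 50% area reduction versus control, with 95% confidence limits.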

Experiment [2] deals with Rattus norvegicus. The experiment in a line: Antiallergic activity by rat passive cutaneous anaphylaxis (PCA) assay when administered per orally.;value ranges between (1.0-4.1.). To be noted: po. The gist of the method: (§2)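 Rats were passively sensitized intradermally with diluted reaginic anti-ovalbumin serum 24 h before challenge. Compound was suspended in 1% acacia and dosed by oral feeding needle at 1 mL/kg. After 20-30 min, rats were challenged with 0.02 mg ovalbumin in 0.5 mL 2% Evans Blue. Blued areas were measured 30 min after challenge. Six rats per dose; ED50 is 50% area reduction from control, with 95% confidence limits.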

Experiment [3] concerns Rattus norvegicus. As to the kind of experiment: Antiallergic activity by rat passive cutaneous anaphylaxis (PCA) assay when administered per orally;value ranges between (1.4-4.6.). The note with it: po. Summed up: as §2
In experiment [4] the test system is Rattus norvegicus. The experiment in a line: Antiallergic activity by rat passive cutaneous anaphylaxis (PCA) assay when administered per orally;value ranges between (2.0-5.0.). The note with it: po. Summed up: as §2
In experiment [5] the test system is Rattus norvegicus. As to the kind of experiment: Antiallergic activity by rat passive cutaneous anaphylaxis (PCA) assay when administered per orally.;value ranges between (1.3-3.2). To be noted: po. The gist of the method:
as §2

The test system of experiment [6] is Rattus norvegicus. The experiment in a line: antiallergic activity by rat passive cutaneous anaphylaxis (PCA) assay when administered iv. The gist of the method:
as §1

For experiment [7], the system named is Rattus norvegicus. The experiment in a line: Antiallergic activity by rat passive cutaneous anaphylaxis (PCA) assay when administered perorally. To be noted: po. Summed up:
as §2

Experiment [8] deals with Rattus norvegicus. As to the kind of experiment: Antiallergic activity by rat passive cutaneous anaphylaxis (PCA) assay when administered per orally;value ranges between (0.64-6.67). To be noted: po. The gist of the method:
as §2

Experiment [9] has as its system Rattus norvegicus. As to the kind of experiment: Antiallergic activity by rat passive cutaneous anaphylaxis (PCA) assay when administered iv.;value ranges between (0.2-1.8.). The gist of the method: as §1
The test system of experiment [10] is Rattus norvegicus. The experiment in a line: Antiallergic activity by rat passive cutaneous anaphylaxis (PCA) assay when administered perorally; value ranges between (2.9-15.4). The note with it: po. Summed up:
as §2

In experiment [11] the test system is Rattus norvegicus. The experiment in a line: Antiallergic activity by rat passive cutaneous anaphylaxis (PCA) assay when administered per orally;value ranges between (1.5-9.0). To be noted: po. Summed up:
as §2

For experiment [12], the system named is Rattus norvegicus. The experiment in a line: Antiallergic activity by rat passive cutaneous anaphylaxis (PCA) assay when administered per orally;value ranges between (0.11-0.75.). The note with it: po. Summed up: as §2
The subject of experiment [13] is Rattus norvegicus. The experiment in a line: Antiallergic activity by rat passive cutaneous anaphylaxis (PCA) assay when administered perorally; value ranges between (1.3-3.3). To be noted: po. Summed up:
as §2

For experiment [14], the system named is Rattus norvegicus. The experiment in a line: Antiallergic activity by rat passive cutaneous anaphylaxis (PCA) assay when administered iv;value ranges between 0.02-0.07. The gist of the method: as §1
Experiment [15] has as its system Rattus norvegicus. As to the kind of experiment: Antiallergic activity by rat passive cutaneous anaphylaxis (PCA) assay when administered per orally;value ranges between (0.32-1.04). The note with it: po. Summed up:
as §2

The subject of experiment [16] is Rattus norvegicus. The experiment in a line: Antiallergic activity by rat passive cutaneous anaphylaxis (PCA) assay when administered iv.;value ranges between (0.04-0.3). The gist of the method: as §1
For experiment [17], the system named is Rattus norvegicus. As to the kind of experiment: Antiallergic activity by rat passive cutaneous anaphylaxis (PCA) assay when administered perorally; value ranges between (0.4-2.3.). To be noted: po. Summed up: as §2

Some results are limits rather than exact numbers.

One may read the ED50 as the dose at which the effect has come halfway, by size or by number of responders. Low values mean an effect at a small dose, high ones a need for a large dose. `COc1cccc(-c2csc(NC(=O)C(=O)O)n2)c1`: the ED50 came to 0.16 mg/kg in the experiment on Rattus norvegicus [1] and 2.1 mg/kg in the experiment with Rattus norvegicus [2]. `NCCO.O=C(O)C(=O)Nc1nc(-c2ccc([N+](=O)[O-])cc2)cs1` gave an ED50 in the experiment on Rattus norvegicus [3] of 2.5 mg/kg.

In the experiment with Rattus norvegicus [4], `CCOC(=O)C(=O)Nc1nc(-c2ccc(N3CCCCC3)cc2)cs1` had an ED50 of 3.2 mg/kg. The compound `CCOC(=O)C(=O)Nc1nc(-c2ccc(OCC)cc2)cs1` registered an ED50 with Rattus norvegicus [5] of 2.1 mg/kg. Turning to `O=C(O)C(=O)Nc1nc(-c2ccccc2)cs1`, the values for the ED50 with Rattus norvegicus [6] and in the experiment with Rattus norvegicus [7] were above 3 mg/kg and around 1 mg/kg, respectively. Turning to `COc1cc(-c2csc(NC(=O)C(=O)O)n2)ccc1O.NCCO`, the ED50 in the experiment with Rattus norvegicus [6] is below 0.1 mg/kg; in the experiment with Rattus norvegicus [8], 2.1 mg/kg. With `NCCO.O=C(O)C(=O)Nc1nc(-c2ccccc2O)cs1`, the ED50 in the experiment with Rattus norvegicus [9] is 0.62 mg/kg; in the experiment with Rattus norvegicus [10], 6.7 mg/kg. `CCOC(=O)C(=O)Nc1nc(-c2ccc(O)cc2C)cs1` gave an ED50 in the experiment on Rattus norvegicus [11] of 3.7 mg/kg.

As to `CCOC(=O)C(=O)Nc1nc(-c2ccc(NC(C)=O)cc2)cs1`, the ED50 in the experiment on Rattus norvegicus [12] amounted to 0.29 mg/kg. `Cc1sc(NC(=O)C(=O)O)nc1-c1ccccc1.NCCO` had a 50% effective dose (ED50) with Rattus norvegicus [13] of 2.5 mg/kg. For `NCCO.O=C(O)C(=O)Nc1nc(-c2ccc3c(c2)OCCO3)cs1`, the ED50 in the experiment with Rattus norvegicus [14] came out at 0.039 mg/kg; in the experiment with Rattus norvegicus [15], 0.6 mg/kg. As to `NCCO.O=C(O)C(=O)Nc1nc(-c2ccc(F)cc2)cs1`, the ED50 with Rattus norvegicus [16] came to 0.11 mg/kg; in the experiment with Rattus norvegicus [17], 0.9 mg/kg.
